{"data": "Results from different studies", "note": "Each line is one published result; the experiments were not run side by side."}
{"SMILES": "CCC[C@@](N)(CO)CCc1ccc(OCCCCCC(C)C)cc1", "test system": "mouse, plasma", "conditions": "oral, 50 mg/kg", "measurement": "AUC(0-t)", "result": "5.02 µM·h"}
{"SMILES": "NCC(=O)Nc1ccc(-n2nc(C(F)(F)F)cc2-c2ccc3c(ccc4ccccc43)c2)cc1", "test system": "mouse, plasma", "conditions": "oral, 80 mg/kg, single dose", "measurement": "AUC(0-inf)", "result": "81800 ng·h/mL"}
{"SMILES": "CN[C@H](CC(C)C)C(=O)N[C@H]1C(=O)N[C@@H](CC(N)=O)C(=O)N[C@H]2C(=O)NC3C(=O)N[C@H](C(=O)N[C@H](C(=O)NCCC[N+](C)(C)C)c4cc(O)cc(O)c4-c4cc3ccc4O)[C@H](O)c3ccc(c(Cl)c3)Oc3cc2cc(c3OC2OC(CO)C(O)[C@H](O)[C@@H]2O[C@H]2CC(C)(NCc3ccc(-c4ccc(Cl)cc4)cc3)[C@H](O)[C@H](C)O2)Oc2ccc(cc2Cl)[C@H]1O (some centres unmarked)", "test system": "mouse, plasma", "conditions": "intravenous, 50 mg/kg", "measurement": "AUC", "result": "430000 ng·h/mL"}
{"SMILES": "Cc1ncc2n1-c1ccc(Cl)cc1C(c1ccccc1F)=NC2", "test system": "mouse, plasma", "conditions": "intravenous, 0.3 mg/kg", "measurement": "AUC(0-inf)", "result": "0.15 µM·h"}
{"SMILES": "CN1CCCCC1Cn1cc(C(=O)c2cc([N+](=O)[O-])ccc2I)c2ccccc21 (racemic)", "test system": "mouse, plasma", "conditions": "intravenous, 25 mg/kg", "measurement": "AUC", "result": "5830 ng·h/mL"}
{"SMILES": "Cc1cc(C)nc(Nc2ncc(C(=O)NCCc3c(C)[nH]c4ccccc34)cn2)c1", "test system": "C57BL/6 mouse, plasma", "conditions": "intraperitoneal, 8.8 mg/kg", "measurement": "AUC(0-inf)", "result": "1050 ng·h/mL"}
{"SMILES": "CCN(CC)CCCC[C@H](NC(=O)[C@H](CC(C)C)NC(=O)[C@H](C)NC(=O)[C@H](Cc1ccccc1)NC(=O)c1ccc(C(C)(C)C)cc1)C(=O)N[C@@H](CO)C(=O)OC", "test system": "male Swiss mouse, blood", "conditions": "intravenous, 3 mg/kg", "measurement": "AUC(0-inf)", "result": "1890 ng·h/mL"}
{"SMILES": "C[C@]12CC[C@H](n3ccnc3)CC1=CC[C@@H]1[C@@H]2CC[C@]2(C)C(n3cnc4ccccc43)=CC[C@@H]12.Cl.Cl", "test system": "male CD-1 mouse, plasma", "conditions": "oral, 10 mg/kg", "measurement": "AUC(0-t)", "result": "32500 ng·h/mL"}
